The source of these data is ChEMBL document CHEMBL2396601, “Synthesis and antiprotozoal activity of dicationic m-terphenyl and 1,3-dipyridylbenzene derivatives” (J Med Chem, 2013).

For series [1], the system named is Leishmania donovani. Nature of the series: Antiprotozoal activity against Leishmania donovani promastigotes infected in BALB/c mouse assessed as inhibition of liver parasitemia at 10 mg/kg, po qd for 5 days. Format: functional. The settings on record: 120 h. In outline:
(§1)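 L. donovani-infected BALB/c mice dosed daily for 5 days, 30 mg/kg ip or 10 mg/kg orally, depending on line.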

A further series concerns L6. The series can be described thus: Cytotoxicity against rat L6 cells after 72 hrs by Alamar Blue assay. The format is cell-based. The settings on record: L6, 72 h. In outline: (§2)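 Uses T. b. rhodesiense STIB900, T. cruzi Tulahuen C2C4 LacZ intracellular amastigotes, or L6 rat myoblasts depending on line.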
Series [2] is described as follows: Selectivity index, ratio of IC50 for rat L6 cells to IC50 for Leishmania amazonensis. The format is toxicity, cell-based. To be noted: read-out: Ratio IC50. In outline:
(§3)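 Selectivity index is IC50 against L6 rat myoblast cells divided by IC50 against the named parasite.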

A further series concerns Leishmania amazonensis. The series can be described thus: Antiprotozoal activity against intracellular amastigote form of Leishmania amazonensis infected in CD1 mouse macrophages after 72 hrs by […]. The format is functional, organism-based.
Series [3] in a line: Selectivity index, ratio of IC50 for rat L6 cells to IC50 for Plasmodium falciparum K1. The format is toxicity, cell-based. The settings on record: L6 cells, read-out: Ratio IC50. In outline:
as §3

Another series deals with Plasmodium falciparum. Nature of the series: Antiprotozoal activity against chloroquine-resistant Plasmodium falciparum K1 after 48 hrs by [3H]-hypoxanthine incorporation assay. Format: functional, organism-based. To be noted: Plasmodium falciparum, K1.
A short description of series [4]: Selectivity index, ratio of IC50 for rat L6 cells to IC50 for Trypanosoma cruzi Tulahuen C2C4. Format: toxicity, cell-based. To be noted: read-out: Ratio IC50. In outline: as §3
A further series concerns Trypanosoma cruzi. Nature of the series: Antiprotozoal activity against intracellular amastigote form of Trypanosoma cruzi Tulahuen C2C4 expressing LacZ infected in rat L6 cells after 48 hrs. Format: functional, organism-based. The settings on record: Tulahuen C2C4, L6, 48 h. In outline: as §2
Series [5] can be described thus: Selectivity index, ratio of IC50 for rat L6 cells to IC50 for Trypanosoma brucei rhodesiense STIB900. The settings on record: L6 cells, read-out: Ratio IC50. The format is toxicity, cell-based. In a few lines:
as §3

Series [6] concerns Trypanosoma brucei rhodesiense. The series can be described thus: Antiprotozoal activity against Trypanosoma brucei rhodesiense STIB900 after 72 hrs by Alamar Blue assay. The format is functional, organism-based. To be noted: Trypanosoma brucei, STIB900, 72 h. In a few lines: as §2
(In general: Resazurin is reduced to fluorescent resorufin, in cell work by metabolically active cells.)

Series [7] deals with Leishmania donovani. The series can be described thus: Antiprotozoal activity against Leishmania donovani promastigotes infected in BALB/c mouse assessed as inhibition of liver parasitemia at 30 mg/kg, ip qd for 5 days. The format is functional. The settings on record: 120 h, route intraperitoneal. In a few lines: as §1
Another series concerns Mus musculus. The series can be described thus: Toxicity in BALB/c mouse assessed as mortality at 30 mg/kg, ip qd for 5 days. Format: organism-based. Set-up: dose 30 mg/kg, route intraperitoneal. To be noted: in vivo, 120 h.

By inhibition in vivo is commonly meant the change of the read-out against control, counted positive when it falls. Turning to `CCCCCCCCCCCCCCCCOP(=O)([O-])OCC[N+](C)(C)C` [MILTEFOSINE], the inhibition in vivo at 10 mg/kg in the series on Leishmania donovani [1] was 96%.
One may read the IC50 as the concentration at which inhibition is half-maximal. Low readings indicate greater potency in that assay, high ones weaker potency in that assay. As to `Cl.Cl.Cl.N=C(Nc1ccc(-c2cc(Cl)cc(-c3cccc(NC(=N)c4ccccn4)c3)c2)cc1)c1ccccn1`, the IC50 in the series with L6 worked out at 2640 nM; with Leishmania amazonensis, 211 nM; with Plasmodium falciparum, 219 nM; in the series with Trypanosoma cruzi it was 1540 nM; in series [6], 109 nM. Also, the selectivity ratio in series [2] was determined as 13; in [3], 12; in [4], 2; in [5], 24. In addition, the inhibition in vivo at 30 mg/kg in the series on Leishmania donovani [7] was determined as 23%. Moreover, the Activity entry with Mus musculus is listed as “Non-toxic”.
